# In ChEMBL document CHEMBL1148511, “Novel 5-azaindole factor VIIa inhibitors” (Bioorg Med Chem Lett, 2006):
# Tests used:
# [1] = target: Thrombin and coagulation factor VII (Homo sapiens) (UniProt P00734+P08709); experiment: Selectivity for F7a/TF over F2a; assay type: protein assay
# Outline: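 FVIIa (7 nM) with soluble tissue factor (11 nM) was run in 1.5 mM EDTA. Thrombin (12.7 nM) was run in 1 mM EDTA with Tosyl-Gly-Pro-Lys-pNA at Km. Hydrolysis was followed at 405 nm, and apparent Ki came from a Morrison equation fit.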
# [2] = target: Coagulation factor VII/tissue factor (Homo sapiens) (UniProt P08709+P13726); experiment: Selectivity for F7a/TF over trypsin; assay type: protein-complex assay
# Outline: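 Trypsin (10 nM) was tested without CaCl2, using Tosyl-Gly-Pro-Lys-pNA at Km. Readout was kinetic A405, and Ki was fitted with the Morrison tight-binding equation.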
# Coagulation factor VII = target: T1, Coagulation factor VII (Homo sapiens, UniProt P08709); experiment: Binding affinity to F7a/TF complex; assay type: protein-complex assay
# T1 sequence (P08709 whole entry): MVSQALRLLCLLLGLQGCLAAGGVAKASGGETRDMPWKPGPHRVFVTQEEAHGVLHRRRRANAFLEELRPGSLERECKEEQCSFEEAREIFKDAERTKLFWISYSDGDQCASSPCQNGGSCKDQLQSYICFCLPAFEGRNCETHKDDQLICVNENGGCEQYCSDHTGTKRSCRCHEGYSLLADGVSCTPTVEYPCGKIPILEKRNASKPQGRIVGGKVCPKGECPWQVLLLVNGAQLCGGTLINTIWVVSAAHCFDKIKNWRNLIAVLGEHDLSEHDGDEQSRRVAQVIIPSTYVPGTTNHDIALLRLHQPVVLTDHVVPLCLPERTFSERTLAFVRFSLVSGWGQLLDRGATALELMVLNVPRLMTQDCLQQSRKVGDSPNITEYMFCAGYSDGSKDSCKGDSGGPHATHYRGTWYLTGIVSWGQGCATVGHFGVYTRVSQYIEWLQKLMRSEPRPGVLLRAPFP
# [3] = target: Coagulation factor VII and X (Homo sapiens) (UniProt P00742+P08709); experiment: Selectivity for F7a/TF over F10a; assay type: protein assay
# Outline: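 Reactions were started with pNA substrate at Km and read as A405 over time. Ki was fitted with the Morrison tight-binding equation.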
# Prothrombin = Prothrombin (Homo sapiens, UniProt P00734); experiment: Binding affinity to F2a
# [4] = Binding affinity to trypsin; set-up: species or system Homo sapiens
# Coagulation factor X = Coagulation factor X (Homo sapiens, UniProt P00742); experiment: Binding affinity to F10a
# Sequence of Coagulation factor X (P00742 41-179 limits assumed): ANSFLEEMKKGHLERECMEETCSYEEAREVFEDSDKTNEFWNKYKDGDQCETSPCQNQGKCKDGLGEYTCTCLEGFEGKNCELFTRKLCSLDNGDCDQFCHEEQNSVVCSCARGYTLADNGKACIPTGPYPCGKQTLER
# Sequence of Coagulation factor X (P00742 235-488 limits assumed): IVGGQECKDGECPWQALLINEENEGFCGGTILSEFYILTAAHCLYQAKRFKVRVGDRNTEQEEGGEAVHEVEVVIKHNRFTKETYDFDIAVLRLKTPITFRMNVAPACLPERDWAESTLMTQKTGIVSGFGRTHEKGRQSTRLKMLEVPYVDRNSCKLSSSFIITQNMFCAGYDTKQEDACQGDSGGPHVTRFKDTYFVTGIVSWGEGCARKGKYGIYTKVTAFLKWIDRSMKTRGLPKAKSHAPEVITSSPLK
Ratio Ki [1],Ratio Ki [2],Ki (Coagulation factor VII),Ratio Ki [3],Ki (Prothrombin),Ki [4],Ki (Coagulation factor X),SMILES
68,57,850 nM,80,–,–,–,O=C(NCc1cccc(-c2cccc(-c3cc4c[nH]ccc-4n3)c2O)c1)C(O)c1ccccc1 (configuration not stated)
56,56,2700 nM,67,–,–,–,O=C(NCc1cccc(-c2cccc(-c3cc4c[nH]ccc-4n3)c2O)c1)Nc1ccccn1
2000,2170,60 nM,2170,–,–,–,CC(=O)c1cccc(NC(=O)NCc2cccc(-c3cccc(-c4cc5c[nH]ccc-5n4)c3O)c2)c1
343,181,335 nM,388,–,–,–,CCCCCNC(=O)NCc1cccc(-c2cccc(-c3cc4c[nH]ccc-4n3)c2O)c1
938,538,–,600,–,–,–,O=C(NCc1cccc(-c2cccc(-c3cc4c[nH]ccc-4n3)c2O)c1)Nc1cccs1
769,1150,–,623,–,–,–,O=C(NCc1cccc(-c2cccc(-c3cc4c[nH]ccc-4n3)c2O)c1)Nc1ccsc1
5,9,17000 nM,3,–,–,–,O=C(NCc1cccc(-c2cccc(-c3cc4c[nH]ccc-4n3)c2O)c1)N1CCCC1
1360,1360,110 nM,382,–,–,–,O=C(NCc1cccc(-c2cccc(-c3cc4c[nH]ccc-4n3)c2O)c1)Nc1ccc(F)cc1
169,120,–,429,–,–,–,O=C(NCCc1cccs1)NCc1cccc(-c2cccc(-c3cc4c[nH]ccc-4n3)c2O)c1
174,96,270 nM,417,–,–,–,O=C(NCCc1ccccc1)NCc1cccc(-c2cccc(-c3cc4c[nH]ccc-4n3)c2O)c1
305,495,–,789,–,–,–,CC(=O)c1ccc(NC(=O)NCc2cccc(-c3cccc(-c4cc5c[nH]ccc-5n4)c3O)c2)cc1
1200,1500,100 nM,1700,–,–,–,O=C(NCc1cccc(-c2cccc(-c3cc4c[nH]ccc-4n3)c2O)c1)Nc1ccc(F)cc1F
3190,3190,47 nM,1720,–,–,–,COc1ccccc1NC(=O)NCc1cccc(-c2cccc(-c3cc4c[nH]ccc-4n3)c2O)c1
2630,2630,–,2630,–,–,–,O=C(NCc1cccc(-c2cccc(-c3cc4c[nH]ccc-4n3)c2O)c1)Nc1ccccc1Cl
1020,1590,88 nM,705,–,–,–,COc1ccc(NC(=O)NCc2cccc(-c3cccc(-c4cc5c[nH]ccc-5n4)c3O)c2)cc1
1500,1500,100 nM,1600,–,–,–,COc1cccc(NC(=O)NCc2cccc(-c3cccc(-c4cc5c[nH]ccc-5n4)c3O)c2)c1
181,181,830 nM,181,–,–,–,O=C(NCc1cccc(-c2cccc(-c3cc4c[nH]ccc-4n3)c2O)c1)Nc1cc(F)cc(F)c1

Ratio Ki [1],Ratio Ki [2],Ki (Coagulation factor VII),Ratio Ki [3],Ki (Prothrombin),Ki [4],Ki (Coagulation factor X),SMILES
1,1,130000 nM,1,–,–,–,CN1CCN(C(=O)NCc2cccc(-c3cccc(-c4cc5c[nH]ccc-5n4)c3O)c2)CC1
750,375,72 nM,653,–,–,–,O=C(NCc1cccc(-c2cccc(-c3cc4c[nH]ccc-4n3)c2O)c1)N(O)Cc1ccccc1
2460,2630,57 nM,1930,–,–,–,O=C(NCc1cccc(-c2cccc(-c3cc4c[nH]ccc-4n3)c2O)c1)Nc1ccccc1F
3180,5000,28 nM,2640,–,–,–,COc1ccc(NC(=O)NCc2cccc(-c3cccc(-c4cc5c[nH]ccc-5n4)c3O)c2)c(OC)c1
455,455,330 nM,455,–,–,–,O=C(NCc1cccc(-c2cccc(-c3cc4c[nH]ccc-4n3)c2O)c1)Nc1ccc(F)c(F)c1
2110,2030,61.5 nM,1010,–,–,–,O=C(NCc1cccc(-c2cccc(-c3cc4c[nH]ccc-4n3)c2O)c1)Nc1ccccc1
1150,1150,130 nM,923,–,–,–,O=C(NCc1cccc(-c2cccc(-c3cc4c[nH]ccc-4n3)c2O)c1)Nc1cccc(F)c1
107,34,610 nM,149,–,–,–,O=C(NCc1cccc(-c2cccc(-c3cc4c[nH]ccc-4n3)c2O)c1)C(CO)c1cccnc1 (configuration not stated)
16,16,9500 nM,10,–,–,–,O=C(Cc1c(F)cccc1F)NCc1cccc(-c2cccc(-c3cc4c[nH]ccc-4n3)c2O)c1
2240,1100,58 nM,966,–,–,–,O=C(NCc1cccc(-c2cccc(-c3cc4c[nH]ccc-4n3)c2O)c1)Nc1ccc(C(=O)O)cc1
470,57,220 nM,136,–,–,–,O=C(NCc1cccc(-c2cccc(-c3cc4c[nH]ccc-4n3)c2O)c1)C(CO)c1ccccc1 (configuration not stated)
–,–,–,–,71.5 µM,46.5 µM,125 µM,NC(=O)NCc1cccc(-c2cccc(-c3cc4c[nH]ccc-4n3)c2O)c1
968,935,155 nM,635,–,–,–,O=C(NCc1cccc(-c2cccc(-c3cc4c[nH]ccc-4n3)c2O)c1)Nc1cccnc1
–,–,–,–,–,3.6 µM,–,N=C(N)c1ccc2[nH]c(-c3cccc(-c4cc(CNC(N)=O)ccc4O)c3O)nc2c1
24,26,–,46,–,–,–,O=C(Cc1ccccc1)NCc1cccc(-c2cccc(-c3cc4c[nH]ccc-4n3)c2O)c1
3940,2180,33 nM,2700,–,–,–,O=C(NCc1cccc(-c2cccc(-c3cc4c[nH]ccc-4n3)c2O)c1)Nc1c(F)cccc1F
